Reference: ChEMBL document CHEMBL1126688, “Interphenylene 7-oxabicyclo[2.2.1]heptane oxazoles. Highly potent, selective, and long-acting thromboxane A2 receptor antagonists” (J Med Chem, 1993)

How the values were obtained:
[1] = Partition coefficient (logP); assay type: physicochemical; settings: octanol/water
Method in brief: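 log P came from reversed-phase TLC Rm values on C18 plates. Eluent was acetone in 0.5 M aqueous KBr, buffered with 0.25 N triethylammonium phosphate to pH 7.3. Values were converted with a calibration curve built from shake-flask partition coefficients (pH 7.0) of seven oxabicycloheptane compounds spanning a range of lipophilicities.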

Thromboxane A2 receptor = biological target: T1, Thromboxane A2 receptor (Homo sapiens, UniProt P21731); assay: Inhibitory binding activity against TXA2 receptor in human platelet membrane, using [3H]-SQ 29548 as the radioligand
T1 sequence (P21731 whole entry): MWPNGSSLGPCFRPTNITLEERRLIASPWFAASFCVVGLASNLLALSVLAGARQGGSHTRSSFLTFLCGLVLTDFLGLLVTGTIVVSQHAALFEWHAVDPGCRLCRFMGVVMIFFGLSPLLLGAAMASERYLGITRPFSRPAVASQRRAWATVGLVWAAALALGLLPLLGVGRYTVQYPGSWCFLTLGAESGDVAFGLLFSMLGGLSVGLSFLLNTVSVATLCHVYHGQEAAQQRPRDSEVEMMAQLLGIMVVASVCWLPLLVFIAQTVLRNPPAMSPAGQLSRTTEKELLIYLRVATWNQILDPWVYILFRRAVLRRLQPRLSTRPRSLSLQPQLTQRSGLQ
Method in brief: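 Competition binding of [3H]-SQ 29,548 to TxA2 receptors in human platelet membranes, measured as inhibition of specific binding. Kd (inhibition constant) was calculated from each compound's I50 value. A slope factor is also reported.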

Mus musculus = assay: In vivo duration of action required to prevent death in mice, after i.v. administration of U-46619 (2 mg/kg) at 0.2 mg/kg p.o.; settings: po
Homo sapiens [2] = species on record: Homo sapiens; assay: Inhibitory activity against platelet aggregation, induced by arachidonic acid in human platelet rich plasma; assay type: functional; settings: read-out: I50
Method in brief: (§1)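 Human platelet-rich plasma. Aggregation was induced by exogenous arachidonic acid or by the TxA2 mimetic U-46,619, each at a single fixed agonist level. I50 was taken as the antagonist concentration giving 50% inhibition of aggregation.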

Homo sapiens [3] = species on record: Homo sapiens; assay: Inhibitory activity against platelet aggregation, induced by U-46619 in human platelet rich plasma; assay type: functional; settings: read-out: I50; method in brief: as §1

Row | SMILES | logP [1] | Kd (Thromboxane A2 receptor) [nM] | T50 (Mus musculus) [h] | IC50 (Homo sapiens [2]) [nM] | IC50 (Homo sapiens [3]) [nM]
1 | O=C(O)CCc1ccccc1CC1C2CCC(O2)C1c1nc(C(=O)NC2CCCCC2)co1 (stereo not drawn) | 0.89 | 4.5 | 8.3 |  | 
2 | O=C(O)CCc1ccccc1CC1C2CCC(O2)C1c1nc(C(=O)Nc2ccc(Cl)cc2)co1 (stereo not drawn) | 2.52 |  | 25.8 | 6 | 
3 | NC(=O)CCc1ccccc1CC1C2CCC(O2)C1c1nc(C(=O)NCCCCC2CCCCC2)co1 (stereo not drawn) |  |  |  | 1070 | 
4 | CC(C)(C)CCCCNC(=O)c1coc(C2C3CCC(O3)C2Cc2ccccc2CCC(=O)O)n1 (stereo not drawn) | 3.41 | 0.6 | 36.5 | 8 | 35
5 | CC(C)(C)NC(=O)c1coc(C2C3CCC(O3)C2Cc2ccccc2CCC(=O)O)n1 (stereo not drawn) | -0.02 | 19 | 7.4 | 12 | 61
6 | O=C(O)CCc1ccccc1CC1C2CCC(O2)C1c1nc(C(=O)CCCCCC2CCCCC2)co1 (stereo not drawn) |  | 0.05 |  | 4 | 11
7 | O=C(O)CCc1ccccc1CC1C2CCC(O2)C1c1nc(C(=O)NCCC2CCCCC2)co1 (stereo not drawn) | 1.03 | 0.7 | 8.3 | 2 | 
8 | O=C(O)CCc1ccccc1CC1C2CCC(O2)C1c1nc(C(=O)NCCCCCO)co1 (stereo not drawn) | 1.07 | 20 |  | 15 | 35
9 | CCOC(=O)CCc1ccccc1CC1C2CCC(O2)C1c1nc(C(=O)NCCCCC2CCCCC2)co1 (stereo not drawn) |  |  |  | 290 | 
10 | O=C(O)c1cccc(CCC2C3CCC(O3)C2c2nc(C(=O)NCCCCC3CCCCC3)co2)c1 (stereo not drawn) |  | 18.4 |  | 110 | 
11 | CC(C)(CCCCNC(=O)c1coc(C2C3CCC(O3)C2Cc2ccccc2CCC(=O)O)n1)C(=O)O (stereo not drawn) | 0.5 |  |  | 64 | 
12 | CC(C)NC(=O)c1coc(C2C3CCC(O3)C2Cc2ccccc2CCC(=O)O)n1 (stereo not drawn) | 0.05 | 26 | 10 | 7 | 63
13 | CCC(C)(C)NC(=O)c1coc(C2C3CCC(O3)C2Cc2ccccc2CCC(=O)O)n1 (stereo not drawn) | 0.51 | 0.8 | 8.8 | 12 | 30
14 | COc1ccc(CCCCNC(=O)c2coc(C3C4CCC(O4)C3Cc3ccccc3CCC(=O)O)n2)cc1 (stereo not drawn) | 2.49 | 0.3 |  | 16 | 62
15 | CS(=O)(=O)NC(=O)CCc1ccccc1CC1C2CCC(O2)C1c1nc(C(=O)NCCCCC2CCCCC2)co1 (stereo not drawn) |  | 1.6 |  | 2 | 
16 | O=C(O)CCc1ccccc1CC1C2CCC(O2)C1c1nc(C(=O)NCCCCc2ccc(O)cc2)co1 (stereo not drawn) | 1.49 | 0.5 |  | 12 | 
17 | O=C(O)CCc1ccccc1CC1C2CCC(O2)C1c1nc(C(=O)OCCCCC2CCCCC2)co1 (stereo not drawn) |  | 1 |  | 2 | 10
18 | CC(C)(C)CCNC(=O)c1coc(C2C3CCC(O3)C2Cc2ccccc2CCC(=O)O)n1 (stereo not drawn) | 1.23 | 2.9 | 13.5 | 8 | 28
19 | O=C(O)CCc1ccccc1CCC1C2CCC(O2)C1c1nc(C(=O)NCCCCC2CCCCC2)co1 (stereo not drawn) |  |  |  | 63 | 616
20 | O=C(O)CCc1ccccc1CC1C2CCC(O2)C1c1nc(C(=O)NCCCCC(=O)NC2CCCCC2)co1 (stereo not drawn) | 1.18 | 22 |  | 27 | 82
21 | O=C(O)CCCc1ccccc1CC1C2CCC(O2)C1c1nc(C(=O)NCCCCC2CCCCC2)co1 (stereo not drawn) |  | 0.85 |  | 6 | 
22 | CCCNC(=O)c1coc(C2C3CCC(O3)C2Cc2ccccc2CCC(=O)O)n1 (stereo not drawn) | 0.4 | 10 | 2.3 | 8 | 53
23 | NC(=O)c1coc(C2C3CCC(O3)C2Cc2ccccc2CCC(=O)O)n1 (stereo not drawn) | -0.78 |  |  | 44 | 258

Row | SMILES | logP [1] | Kd (Thromboxane A2 receptor) [nM] | T50 (Mus musculus) [h] | IC50 (Homo sapiens [2]) [nM] | IC50 (Homo sapiens [3]) [nM]
24 | O=C(O)Cc1cccc(CCC2C3CCC(O3)C2c2nc(C(=O)NCCCCC3CCCCC3)co2)c1 (stereo not drawn) |  | 16.3 |  | 146 | 
25 | O=C(O)Cc1ccccc1CCC1C2CCC(O2)C1c1nc(C(=O)NCCCCC2CCCCC2)co1 (stereo not drawn) |  |  |  | 1580 | 
26 | CCCCCN(C)C(=O)c1coc(C2C3CCC(O3)C2Cc2ccccc2CCC(=O)O)n1 (stereo not drawn) | 1 | 11 | 11.3 | 9 | 
27 | O=C(O)CCc1ccccc1CC1C2CCC(O2)C1c1nc(C(=O)NCCCCc2ccc(Cl)cc2)co1 (stereo not drawn) | 3.52 | 0.2 | 18.6 |  | 
28 | O=C(O)CCc1ccccc1CC1C2CCC(O2)C1c1nc(/C=C/CCCCC2CCCCC2)co1 (stereo not drawn) |  |  |  | 320 | 2760
29 | CS(=O)(=O)c1ccc(CCCCNC(=O)c2coc(C3C4CCC(O4)C3Cc3ccccc3CCC(=O)O)n2)cc1 (stereo not drawn) | 0.32 |  |  | 26 | 
30 | O=C(O)CCc1ccccc1CC1C2CCC(O2)C1c1nc(C(=O)NCCCCC(F)(F)F)co1 (stereo not drawn) | 1.59 | 4.8 |  | 12 | 29
31 | O=C(O)CCc1ccccc1CC1C2CCC(O2)C1c1nc(CO)co1 (stereo not drawn) |  |  |  | 31000 | 
32 | CSc1ccc(CCCCNC(=O)c2coc(C3C4CCC(O4)C3Cc3ccccc3CCC(=O)O)n2)cc1 (stereo not drawn) | 1.66 | 2.9 |  | 6 | 
33 | O=C(O)COc1ccccc1CC1C2CCC(O2)C1c1nc(C(=O)NCCCCC2CCCCC2)co1 (stereo not drawn) |  | 3.2 |  | 7 | 8
34 | O=C(NCCCCC1CCCCC1)c1coc(C2C3CCC(O3)C2Cc2ccccc2CCCO)n1 (stereo not drawn) |  | 112 |  | 1540 | 
35 | CN(CCCCC1CCCCC1)C(=O)c1coc(C2C3CCC(O3)C2Cc2ccccc2CCC(=O)O)n1 (stereo not drawn) | 3.89 |  |  | 2 | 
36 | CCCCCCCCCCNC(=O)c1coc(C2C3CCC(O3)C2Cc2ccccc2CCC(=O)O)n1 (stereo not drawn) | 3.86 | 5.8 | 4.3 |  | 
37 | CNC(=O)c1coc(C2C3CCC(O3)C2Cc2ccccc2CCC(=O)O)n1 (stereo not drawn) | -0.11 | 45 | 7.5 |  | 
38 | O=C(O)CCc1ccccc1CC1C2CCC(O2)C1c1nc(C(=O)Nc2ccccc2)co1 (stereo not drawn) | 1.19 |  |  | 12 | 
39 | CC(C)(Cc1ccccc1CC1C2CCC(O2)C1c1nc(C(=O)NCCCCC2CCCCC2)co1)C(=O)O (stereo not drawn) |  | 36 |  | 4 | 13
40 | COc1ccc(NC(=O)c2coc(C3C4CCC(O4)C3Cc3ccccc3CCC(=O)O)n2)cc1 (stereo not drawn) | 0.95 |  |  | 6 | 
41 | O=C(O)Cc1cccc(CC2C3CCC(O3)C2c2nc(C(=O)NCCCCC3CCCCC3)co2)c1 (stereo not drawn) |  | 1.2 |  | 12 | 34
42 | O=C(O)Cc1ccccc1CC1C2CCC(O2)C1c1nc(C(=O)NCCCCC2CCCCC2)co1 (stereo not drawn) |  | 19 |  | 14 | 97
43 | O=C(NCCCCC1CCCCC1)c1coc(C2C3CCC(O3)C2Cc2ccccc2C(=O)O)n1 (stereo not drawn) |  |  |  | 52 | 171
44 | O=C(O)CCc1ccccc1CC1C2CCC(O2)C1c1nc(C(=S)NCCCCC2CCCCC2)co1 (stereo not drawn) |  | 10.6 |  | 2 | 9
45 | O=C(O)CCc1ccccc1CC1C2CCC(O2)C1c1nc(C(=O)NCCCCN2CCCCC2)co1 (stereo not drawn) | 0.53 | 22 |  | 30 | 137
